# High-throughput results as filed in PubChem BioAssay.
# OX1R antag-1 – human HCRTR1 antagonism | 330,000 compounds, 0.43% hits | CHO/OX1R cells, Fluo-8 calcium fluorescence, orexin A | inhibition, % at 5 µM;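 active = inhibition above its plate's threshold, mean inhibition of all tested compounds on the plate plus 3 SD, cut at about 37% in these data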;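 note: 0% = orexin A challenge wells and 100% = SB-334867-A antagonist wells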
# Target sequence (O43613 whole entry, looked up): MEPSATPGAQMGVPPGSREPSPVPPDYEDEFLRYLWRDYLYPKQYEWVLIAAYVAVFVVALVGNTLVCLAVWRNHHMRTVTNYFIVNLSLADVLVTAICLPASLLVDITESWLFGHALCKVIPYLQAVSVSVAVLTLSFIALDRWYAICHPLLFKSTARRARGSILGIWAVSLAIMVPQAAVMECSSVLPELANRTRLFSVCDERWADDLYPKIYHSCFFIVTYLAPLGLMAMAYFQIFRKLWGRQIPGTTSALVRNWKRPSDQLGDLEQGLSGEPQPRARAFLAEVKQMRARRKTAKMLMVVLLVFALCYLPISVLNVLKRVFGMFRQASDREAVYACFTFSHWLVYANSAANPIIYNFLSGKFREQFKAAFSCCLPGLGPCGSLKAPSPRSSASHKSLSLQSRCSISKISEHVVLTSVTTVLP
# CHO parental Ca – signal in parental CHO cells, OX1R antagonist counter-screen; parental CHO-K1, ATP-induced calcium, Fluo-8 fluorescence; inhibition, % at 5.6 µM; 330,000 compounds, 0.63% hits; AID 463079;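 active = inhibition above that plate's mean sample inhibition plus 3 SD, cut at about 26% in these data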;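 note: 0% = ATP-challenged DMSO wells and 100% = DMSO wells without ATP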
#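 Material – parental CHO cells · Reagent – ATP stimulus · Compound – single nominal dose of 5.6 µM per compound · Detection – Fluo-8 fluorescence · Read-out basis – percent inhibition of calcium signal · Controls – ATP-challenged DMSO wells low, unchallenged DMSO wells high · Repeats – no replicates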
# OX1R antag-2 – antagonists of human orexin 1 receptor (OX1R); OX1R-expressing cells, FRET antagonist read-out; inhibition, % at 6.6 µM; O43613; AID 485270; 330,000 compounds, 1.8% hits; in the data active = inhibition mostly above about 38%, no sharp cut-off; inactive = mostly below about 40%;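 note: 0% = agonist challenge alone and 100% = reference antagonist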
# GPR7 antag – human neuropeptides B/W receptor 1 antagonism; P48145; GPR7-expressing cells, fluorescence antagonist assay; inhibition, % at 4.4 µM; 290,000 compounds, 1.1% hits; in the data active = inhibition above about 16%, passing the limit was not always enough;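 note: cells stimulated with the agonist NPW; 0% = agonist with vehicle and 100% = vehicle without agonist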
# MPTP block – permeability transition pore inhibition. isolated mouse mitochondria, Ca2+ swelling absorbance, 30 min. inhibition, % at 10 µM. 360,000 compounds, 1.4% hits. AID 602449;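 active = inhibition of 50% or more, scaled per plate between neutral and stimulator controls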;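 note: 0% = DMSO wells given calcium and 100% = 1 mM EGTA wells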
# Active calls of the source: *; x = no result given. This is a sample that favours compounds with a hit; in the whole collection about 3.8% have one here.
SMILES,OX1R antag-1,CHO parental Ca,OX1R antag-2,GPR7 antag,MPTP block
CCOc1ccc(S(=O)(=O)N2CCc3ccccc3C2)cc1,-5.9,17.9,10.8,19.8*,-2.6
Cc1cccc[n+]1CCCCCCCCCC[n+]1ccccc1C,-20.0,4.1,8.9,-0.2,-3.7
O=C(NCc1ccccc1)c1onc(CSc2ccccc2)c1C(=O)NCC1CC1,46.7,47.5*,62.3,x,1.6
COc1ccc(N(CC(=O)Nc2ccc(S(=O)(=O)N3CCOCC3)cc2)S(=O)(=O)c2ccc(F)cc2)cc1,-7.6,-9.4,0.3,-8.6,1.4
Cc1ccc(NC(=O)c2ccc(N3CCCC3=O)cc2)cc1S(=O)(=O)N1CCCCC1,-34.8,-11.3,0.5,x,1.9
CC1(C)CC(=O)C2=C(C1)NC1=C(C(=O)c3ccccc31)C2c1ccc(O)cc1 (configuration not stated),-16.8,-8.9,20.2,-13.6,5.7
CCOC(=O)c1sc(NC(=O)c2sccc2C)cc1C,-19.4,-5.4,42.0*,-8.5,11.1
Cc1ccccc1-n1c(SCC(=O)Nc2ccccc2Cl)nc2n[nH]c(C)c2c1=N,26.6,-15.3,35.7,-13.7,0.5
O=C(CN1C(=O)c2cccc([N+](=O)[O-])c2C1=O)N1CCN(S(=O)(=O)c2ccccc2)CC1,23.6,-18.7,33.7*,x,-0.3
Cc1ccccc1OCCn1c(C)nc2ccccc21,37.8,35.0*,21.5,4.4,13.6
CCOc1ccccc1NC(=O)C(Sc1ccccc1)c1ccccc1 (configuration not stated),58.9*,57.2*,37.3,-21.3,1.1
Cc1cccc(NC(=O)CN2CCN(C(=O)CNC(=O)c3ccc(-c4ccccc4)cc3)CC2)c1C,x,x,x,x,1.8
Cc1c(C(=O)NN)nn(-c2ccc(F)cc2)c(=O)c1C#N,-9.8,0.1,47.9*,6.4,-0.3
COc1ccc(S(=O)(=O)N2CCc3ccccc3C2)cc1,-31.0,-14.7,16.9,-0.1,-1.3
O=C(CNC(=O)c1ccccc1)N/N=C/c1cc(Br)ccc1O,-13.8,-4.4,35.4,-9.4,-1.2
Cc1cc(NC(=O)c2cc([N+](=O)[O-])cc([N+](=O)[O-])c2)no1,-22.2,-9.0,57.0*,-8.8,0.3
CN1CCN(C(=O)c2cc([N+](=O)[O-])cc([N+](=O)[O-])c2)CC1,-12.4,10.2,62.9*,-7.2,-0.2
CC(C)(C)n1nnnc1C(c1cccs1)N(Cc1ccc(Cl)cc1)CC1CCCO1 (configuration not stated),-43.5,37.9*,8.6,-10.4,0.2
O=C(CSc1n[nH]c(=O)n1C1CC1)Nc1cc(Cl)ccc1Oc1ccccc1,20.5,32.7*,48.5,8.2,26.2
Cc1cc(C)n2nc(/C(C#N)=C/c3ccccn3)c(C#N)c2n1,-8.8,42.5*,27.9,-5.8,-0.6
CN(C)c1ccc(/C=C(\NC(=O)c2ccccc2)C(=O)NCCCn2ccnc2)cc1,-1.0,-5.0,40.2*,-11.0,-0.5
COC(=O)Nc1nc2c(C)cccc2s1,-17.2,-9.4,9.6,-11.6,-1.0
CC(=O)NC(CC(=O)c1ccc([N+](=O)[O-])cc1)C(Cl)(Cl)Cl (configuration not stated),3.2,-6.5,75.5*,-3.8,-1.2
O=C(CNC(=O)c1ccco1)OCC(=O)c1ccc([N+](=O)[O-])cc1,-10.2,-6.8,41.1*,-9.4,-0.7
Cc1noc(C)c1CCC(=O)N1CCCC(CCC(=O)NCc2ccccc2F)C1 (configuration not stated),-39.9,-22.1,15.1,-9.3,x
SMILES,OX1R antag-1,CHO parental Ca,OX1R antag-2,GPR7 antag,MPTP block
Cc1noc(C)c1C(=O)OCC(=O)Nc1ccc(S(N)(=O)=O)cc1,2.8,-9.1,-3.5,x,-0.7
CSc1ncc(-c2ccc(Cl)cc2)[nH]1,-10.3,-1.0,34.4,8.3,1.8
Cc1cc(C)c(NC(=O)C2CCCN2CCOC(=O)c2ccccc2)c(C)c1 (configuration not stated),6.9,-2.7,73.2*,7.1,2.5
COC(=O)c1ccc(OCC(=O)NCCC2=CCCCC2)c(OC)c1,-11.5,-18.1,15.5,x,-0.9
CN(C)S(=O)(=O)c1cccc(C(=O)NCC2CCCCC2)c1,-25.6,-10.5,6.2,1.6,0.0
COc1ccc(C(=O)Nc2cccc([N+](=O)[O-])c2)cc1Br,-0.9,8.9,24.7,5.9,1.8
Cc1cccc(-c2ncc(CN3CCN(CCC(C)C)C(CCO)C3)cn2)c1 (configuration not stated),-29.8,-13.0,17.0,18.5*,-2.0
COc1cc(OC)c(/C=C2\C(=O)Nc3ccccc32)c(OC)c1,-13.8,-7.8,40.9*,x,x
NNC(=S)NCc1ccccc1,-11.6,-0.8,2.7,-3.5,1.0
CN(C)C=Nc1c(Br)cc(Br)c2nonc12,58.0*,64.4*,42.7,-10.4,0.9
O=C(CNC(=O)c1ccccc1Br)N/N=C\c1cc([N+](=O)[O-])cc(Br)c1O,-0.2,0.5,52.7*,-0.2,-5.4
Cc1ccc(-c2nnc(Nc3ccccc3)c3ccccc23)cc1S(=O)(=O)NCC1CCCO1 (configuration not stated),66.2*,28.5*,11.9,-11.7,29.8
O=C(/C=C/c1ccc(F)cc1)Nc1cccc(S(=O)(=O)N2CCOCC2)c1,-0.6,-20.1,8.0,x,2.0
CCc1cc2cccc(C)c2nc1SCC(=O)NNC(=O)c1ccco1,-0.1,-21.5,69.9*,-5.1,1.3
CCOC(=O)c1ccc(NC(=O)c2ccc(C)c(S(=O)(=O)N3CCOCC3)c2)cc1,4.8,10.8,40.4,23.0,-3.7
CCC(C(=O)NCCC(C)C)n1ccc2cc(S(=O)(=O)N3CCCCC3)ccc21 (configuration not stated),44.2,52.7*,12.4,13.2,5.5
CS(=O)(=O)c1ncc(Cl)c(C(=O)Nc2ccc3ccccc3c2)n1,x,x,x,14.3,8.4
CSc1nc2nccc(-c3ccc(-c4ccccc4)cc3)n2n1,1.0,-24.8,43.5*,-4.7,-0.6
Cc1ccc(-n2nnnc2-c2cnc3ccc(Cl)cc3c2-c2ccccc2)cc1,-23.2,-22.7,10.6,-2.0,1.2
CCOC(=O)C1=CCN(S(=O)(=O)c2ccccc2F)C1c1ccccc1 (configuration not stated),x,x,x,x,1.8
C=CCOn1c(=O)c(-c2ccc(C)cc2)[n+]([O-])c2ccccc21,-19.5,-12.2,28.7,-12.4,-0.9
CN1CCN(CC(=O)Nc2cc(N3CCOCC3)ccc2[N+](=O)[O-])CC1,-4.4,2.3,65.2*,-12.6,1.7
COc1ccccc1C(CNC(=O)c1cccc(S(=O)(=O)Nc2ccc(C)cc2)c1)N(C)C (configuration not stated),-13.6,-20.1,1.9,8.6,0.0
Cc1cccc(CCNC(=O)CCc2nnc(CCc3ccccc3)o2)n1,-1.3,-10.6,14.7,8.1,0.5
C[C@H](CO)N1C[C@H](C)[C@H](CN(C)C(=O)c2cc(-c3ccccc3)on2)OCc2cnnn2CCCC1=O,x,x,x,x,-0.1
